Data published in ChEMBL document CHEMBL1124773, “(Phosphinyloxy)acyl amino acid inhibitors of angiotensin converting enzyme. 2. Terminal amino acid analogues of (S)-1-[6-amino-2 [[hydroxy(4-phenylbutyl)phosphinyl]oxy]-1-oxohexyl]-L-proline” (J Med Chem, 1990).

How the values were obtained:
[1] = target: T1, Angiotensin-converting enzyme (Rattus norvegicus) (UniProt P47820); assay: In vivo dose required to produce 50% inhibition against angiotensin I in normotensive rat after intravenous administration; format: functional, organism-based
T1 sequence (whole entry): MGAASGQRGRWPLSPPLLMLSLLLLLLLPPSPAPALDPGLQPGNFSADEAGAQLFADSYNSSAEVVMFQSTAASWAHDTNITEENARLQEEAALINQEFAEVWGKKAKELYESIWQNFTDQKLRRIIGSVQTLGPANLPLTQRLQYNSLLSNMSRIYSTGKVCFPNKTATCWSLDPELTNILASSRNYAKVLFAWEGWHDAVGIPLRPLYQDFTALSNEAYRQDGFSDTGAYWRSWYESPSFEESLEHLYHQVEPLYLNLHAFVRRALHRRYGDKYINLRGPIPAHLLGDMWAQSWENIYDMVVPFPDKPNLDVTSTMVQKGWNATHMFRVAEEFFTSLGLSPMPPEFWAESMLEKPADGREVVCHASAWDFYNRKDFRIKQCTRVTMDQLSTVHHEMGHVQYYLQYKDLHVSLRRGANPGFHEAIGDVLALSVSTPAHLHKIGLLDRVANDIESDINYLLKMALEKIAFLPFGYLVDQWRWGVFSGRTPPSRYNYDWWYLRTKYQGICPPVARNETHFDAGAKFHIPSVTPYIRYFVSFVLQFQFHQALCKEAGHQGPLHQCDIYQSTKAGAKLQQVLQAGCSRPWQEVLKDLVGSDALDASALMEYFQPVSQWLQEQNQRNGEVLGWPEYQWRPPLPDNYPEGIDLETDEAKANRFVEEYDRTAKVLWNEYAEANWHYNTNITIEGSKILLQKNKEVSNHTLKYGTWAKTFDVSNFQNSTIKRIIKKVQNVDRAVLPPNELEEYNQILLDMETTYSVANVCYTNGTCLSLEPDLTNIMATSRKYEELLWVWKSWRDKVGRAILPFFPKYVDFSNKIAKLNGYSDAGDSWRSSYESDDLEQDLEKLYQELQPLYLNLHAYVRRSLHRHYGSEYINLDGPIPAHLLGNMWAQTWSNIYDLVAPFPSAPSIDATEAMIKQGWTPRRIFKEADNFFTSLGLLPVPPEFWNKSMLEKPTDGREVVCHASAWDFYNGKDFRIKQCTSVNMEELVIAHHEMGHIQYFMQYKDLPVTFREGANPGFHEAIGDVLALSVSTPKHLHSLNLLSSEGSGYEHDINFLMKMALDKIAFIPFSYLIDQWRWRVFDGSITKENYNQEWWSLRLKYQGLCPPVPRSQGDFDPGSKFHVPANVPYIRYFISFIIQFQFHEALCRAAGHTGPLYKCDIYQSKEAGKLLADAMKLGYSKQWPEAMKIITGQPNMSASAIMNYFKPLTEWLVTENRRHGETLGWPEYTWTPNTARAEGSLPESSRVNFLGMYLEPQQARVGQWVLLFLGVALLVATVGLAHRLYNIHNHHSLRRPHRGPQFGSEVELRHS
In short: (§1)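 Conscious, unrestrained male Sprague-Dawley rats (225–275 g) with indwelling aortic and vena caval catheters, recovered ≥2 weeks. […] Compound given iv in 0.1 mL water or 5% NaHCO3, responses followed up to 70 min. Maximum % inhibition is the mean of four rats per dose; ED50 interpolated from plots of ≥3 doses.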

[2] = target: T1, Angiotensin-converting enzyme (Rattus norvegicus); assay: In vivo oral activity in normotensive rat and percent maximal inhibition of the angiotensin I pressor response; format: functional, organism-based
In short: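 Catheterized conscious, unrestrained male Sprague-Dawley rats (225–275 g), recovered ≥2 weeks. […] Oral dose in 0.1 mL water, 5% NaHCO3 or 1% agar suspension. Aortic pressure read by transducer for up to 280 min. Maximum % inhibition is the mean of four animals per dose.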

[3] = target: T2, Angiotensin-converting enzyme (Oryctolagus cuniculus, UniProt P12822); assay: Inhibition of rabbit lung angiotensin I converting enzyme (ACE) using hippuryl-histidyl-leucine as substrate; conditions: read-out: I50
T2 sequence (P12822 whole entry): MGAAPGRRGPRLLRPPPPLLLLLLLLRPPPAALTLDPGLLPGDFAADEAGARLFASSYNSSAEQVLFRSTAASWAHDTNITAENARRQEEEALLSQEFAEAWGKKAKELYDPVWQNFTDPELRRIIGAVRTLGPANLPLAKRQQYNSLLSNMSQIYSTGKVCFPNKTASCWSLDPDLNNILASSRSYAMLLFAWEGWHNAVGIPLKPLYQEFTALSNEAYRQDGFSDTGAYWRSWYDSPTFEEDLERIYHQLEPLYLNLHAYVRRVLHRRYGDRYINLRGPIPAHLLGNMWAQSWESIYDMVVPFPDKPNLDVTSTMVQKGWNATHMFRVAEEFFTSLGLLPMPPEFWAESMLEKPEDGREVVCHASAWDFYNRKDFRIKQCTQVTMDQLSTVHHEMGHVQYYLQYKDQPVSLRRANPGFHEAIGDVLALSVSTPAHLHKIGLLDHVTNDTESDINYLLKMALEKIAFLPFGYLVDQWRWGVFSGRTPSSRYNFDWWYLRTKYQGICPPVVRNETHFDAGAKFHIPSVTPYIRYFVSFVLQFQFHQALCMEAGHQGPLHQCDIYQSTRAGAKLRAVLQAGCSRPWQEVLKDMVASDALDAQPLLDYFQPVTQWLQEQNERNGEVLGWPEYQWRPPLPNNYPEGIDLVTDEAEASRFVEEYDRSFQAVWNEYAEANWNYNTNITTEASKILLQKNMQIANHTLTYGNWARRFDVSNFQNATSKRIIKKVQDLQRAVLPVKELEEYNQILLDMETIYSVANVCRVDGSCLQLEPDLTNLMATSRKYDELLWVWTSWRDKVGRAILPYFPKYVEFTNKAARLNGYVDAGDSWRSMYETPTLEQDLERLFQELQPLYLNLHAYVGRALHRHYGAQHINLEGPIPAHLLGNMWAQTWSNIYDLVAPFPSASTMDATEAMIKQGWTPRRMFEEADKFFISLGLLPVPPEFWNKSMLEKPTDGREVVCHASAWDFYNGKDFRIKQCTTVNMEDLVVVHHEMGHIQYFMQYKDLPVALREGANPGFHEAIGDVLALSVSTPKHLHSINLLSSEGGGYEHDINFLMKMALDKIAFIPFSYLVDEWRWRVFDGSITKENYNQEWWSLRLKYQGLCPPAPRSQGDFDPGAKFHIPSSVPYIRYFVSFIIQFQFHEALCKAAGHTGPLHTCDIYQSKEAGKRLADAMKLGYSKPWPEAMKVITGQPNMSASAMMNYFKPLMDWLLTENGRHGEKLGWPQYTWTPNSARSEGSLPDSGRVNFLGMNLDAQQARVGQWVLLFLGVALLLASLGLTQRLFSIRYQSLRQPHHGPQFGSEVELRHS

[4] = target: T2, Angiotensin-converting enzyme; assay: Evaluated for inhibitory activity against rabbit lung angiotensin I converting enzyme (ACE) using hippuryl-histidyl-leucine as substrate; conditions: read-out: I50
[5] = target: T1, Angiotensin-converting enzyme (Rattus norvegicus); assay: In vivo dose required to produce 50% inhibition against angiotensin I (AI) in normotensive rat after intravenous administration; format: functional, organism-based; in short: as §1

| Compound | ED50 [1] | inhibition [2] | IC50 [3] | IC50 [4] | ED50 [5] |
| --- | --- | --- | --- | --- | --- |
| COc1ccc(N(CC(=O)O)C(=O)[C@H](CCCCN)OP(=O)(O)CCCCc2ccccc2)cc1OC | 0.04 µmol/kg | 62% | 35 nM |  |  |
| NCCCC[C@H](OP(=O)(O)CCCCc1ccccc1)C(=O)N(CC(=O)O)C1CCCCC1 | 0.106 µmol/kg | 31% | 22 nM |  |  |
| NCCCC[C@H](OP(=O)(O)CCCCc1ccccc1)C(=O)N(CC(=O)O)c1ccccc1 | 0.136 µmol/kg | 53% |  | 29 nM |  |
| NCCCC[C@H](OP(=O)(O)CCCCc1ccccc1)C(=O)N1C[C@H](C2CCCCC2)C[C@H]1C(=O)O | 0.11 µmol/kg | 15% | 31 nM |  |  |
| NCCCC[C@H](OP(=O)(O)CCCCc1ccccc1)C(=O)N1C[C@@H](C2CCCCC2)C[C@H]1C(=O)O | 0.06 µmol/kg | 33% | 11 nM |  |  |
| NCCCC[C@H](OP(=O)(O)CCCCc1ccccc1)C(=O)N1c2ccccc2C[C@H]1C(=O)O |  | 13% | 4.4 nM |  | < 0.014 µmol/kg |
| NCCCC[C@H](OP(=O)(O)CCCCc1ccccc1)C(=O)N(CC(=O)O)C1Cc2ccccc2C1 | 0.196 µmol/kg |  |  | 27 nM |  |
| NCCCC[C@H](OP(=O)(O)CCCCc1ccccc1)C(=O)N1C[C@H](c2ccccc2)C[C@H]1C(=O)O |  |  | 270 nM |  |  |
| NCCCC[C@H](OP(=O)(O)CCCCc1ccccc1)C(=O)N1[C@H](C(=O)O)C[C@@H]2CCCC[C@@H]21 | 0.1 µmol/kg | 14% | 28 nM |  |  |
| NCCCC[C@H](OP(=O)(O)CCCCc1ccccc1)C(=O)N1C[C@@H](Sc2ccccc2)C[C@H]1C(=O)O | 0.047 µmol/kg | 15% | 3 nM |  |  |
| NCCCC[C@H](OP(=O)(O)CCCCc1ccccc1)C(=O)N1C[C@@H](Cc2ccccc2)C[C@H]1C(=O)O | 0.026 µmol/kg | 14% | 1 nM |  |  |
| NCCCC[C@H](OP(=O)(O)CCCCc1ccccc1)C(=O)N1C[C@@H](c2ccccc2)C[C@H]1C(=O)O | 0.037 µmol/kg | 58% | 3.5 nM |  |  |
| COc1ccc(N(CC(=O)O)C(=O)[C@H](CCCCN)OP(=O)(O)CCCCc2ccccc2)cc1 | 0.043 µmol/kg | 40% | 39 nM |  |  |
| NCCCC[C@H](OP(=O)(O)CCCCc1ccccc1)C(=O)N(CC(=O)O)c1ccc2c(c1)OCO2 | 0.1 µmol/kg | 69% | 24 nM |  |  |
| NCCCC[C@H](OP(=O)(O)CCCCc1ccccc1)C(=O)N1C[C@H](Sc2ccccc2)C[C@H]1C(=O)O | 0.066 µmol/kg | 11% | 2.6 nM |  |  |

Other lines, results leading:

| ED50 [1] | inhibition [2] | IC50 [3] | IC50 [4] | ED50 [5] | Compound |
| --- | --- | --- | --- | --- | --- |
| 0.031 µmol/kg | 16% | 9.3 nM |  |  | CS[C@@H]1C[C@@H](C(=O)O)N(C(=O)[C@H](CCCCN)OP(=O)(O)CCCCc2ccccc2)C1 |
| 0.063 µmol/kg | 90% |  |  |  | NCCCC[C@H](OP(=O)(O)CCCCc1ccccc1)C(=O)N1CCC[C@H]1C(=O)O |
|  | 41% | 26 nM |  | 0.035 µmol/kg | NCCCC[C@H](OP(=O)(O)CCCCc1ccccc1)C(=O)N1[C@H](C(=O)O)C[C@@H]2CCC[C@@H]21 |
| 0.339 µmol/kg |  | 140 nM |  |  | NCCCC[C@H](OP(=O)(O)CCCCc1ccccc1)C(=O)N1C[C@H](O)C[C@H]1C(=O)O |
| 0.105 µmol/kg | 73% | 43 nM |  |  | NCCCC[C@H](OP(=O)(O)CCCCc1ccccc1)C(=O)N1CC=C[C@H]1C(=O)O |
|  |  | 160 nM |  |  | NCCCC[C@H](OP(=O)(O)CCCCc1ccccc1)C(=O)N1C[C@@H](F)C[C@H]1C(=O)O |
| 0.163 µmol/kg | 50% | 81 nM |  |  | NCCCC[C@H](OP(=O)(O)CCCCc1ccccc1)C(=O)N1CCS[C@H]1C(=O)O |
| 0.14 µmol/kg | 45% | 16 nM |  |  | CSC1(SC)C[C@@H](C(=O)O)N(C(=O)[C@H](CCCCN)OP(=O)(O)CCCCc2ccccc2)C1 |
| 0.059 µmol/kg | 8% | 9.7 nM |  |  | CS[C@H]1C[C@@H](C(=O)O)N(C(=O)[C@H](CCCCN)OP(=O)(O)CCCCc2ccccc2)C1 |
|  |  | 320 nM |  |  | NCCCC[C@H](OP(=O)(O)CCCCc1ccccc1)C(=O)N1C[C@H](F)C[C@H]1C(=O)O |
| 0.124 µmol/kg | 46% | 91 nM |  |  | NCCCC[C@H](OP(=O)(O)CCCCc1ccccc1)C(=O)N1CSC[C@H]1C(=O)O |
| 0.018 µmol/kg | 51% | 1.5 nM |  |  | NCCCC[C@H](OP(=O)(O)CCCCc1ccccc1)C(=O)N1CC2(C[C@H]1C(=O)O)SCCS2 |
| 0.033 µmol/kg | 69% | 25 nM |  |  | NCCCC[C@H](OP(=O)(O)CCCCc1ccccc1)C(=O)N1C[C@@H](O)C[C@H]1C(=O)O |
| 0.162 µmol/kg | 49% | 170 nM |  |  | NCCCC[C@H](OP(=O)(O)CCCCc1ccccc1)C(=O)N1CC(F)(F)C[C@H]1C(=O)O |
| 0.677 µmol/kg |  | 145 nM |  |  | NCCCC[C@H](OP(=O)(O)CCCCc1ccccc1)C(=O)N1COC[C@H]1C(=O)O |
